The values that follow come from ChEMBL document CHEMBL3826876, “Toward the Development of Specific G-Quadruplex Binders: Synthesis, Biophysical, and Biological Studies of New Hydrazone Derivatives” (J Med Chem, 2016).

Test [1] in a line: Binding affinity to synthetic telomere 23 G-quadruplex DNA assessed as change in melting temperature at 4 mol equiv in presence of 100 mM KCl buffer by circular dichroism spectroscopic analysis. In short, it runs like this: (§1)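 CD melting, 20-100 °C at 1 °C/min, signal at 264 (parallel), 290 (antiparallel) or 280 nm (duplex). G4 DNA 10 µM or duplex 15 µM, folded by heating at 90 °C 5 min and slow cooling, in 10 mM potassium phosphate (c-kit1, Tel23, Tel26) or lithium phosphate (Tel23-p, ds12) pH 7.0 with 100 mM KCl. Ligand 4 equiv; Tm by curve fit, ΔTm vs DNA alone; duplicate average.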

The nature of test [2]: Effect on synthetic c-MYC G-quadruplex DNA topology at 4 mol equiv by circular dichroism spectroscopic analysis. An outline of the steps: (§2)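 CD spectra at 20 °C, 230-360 nm, 3 scans averaged, baseline subtracted; 10 µM G4 or 15 µM duplex in potassium- or lithium-phosphate pH 7.0 buffers with 100 mM KCl (c-kit2, c-myc: 5 mM potassium phosphate, 20 mM KCl); ligand 4 molar equiv added to folded DNA from 6 mM DMSO stock.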
On the technique in general: Circular dichroism is the unequal absorption of left and right circularly polarised light.

The species entered for test [3] is Homo sapiens. In words: Binding affinity to human 5'-FAM/3'-TAMRA labeled telomere 21 G-quadruplex DNA assessed as increase in melting temperature by FRET assay. An outline of the steps:
(§3)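 FRET melting screen in 60 mM potassium cacodylate pH 7.4, labelled probe 400 nM annealed at 85 °C for 10 min; ligands at various concentrations up to 20 µM, diluted from 10 mM DMSO stock via 10 mM HCl. Excitation 450-495 nm, emission 515-545 nm, 30-100 °C in 0.5 °C steps with 30 s hold; ΔTm by curve fitting, triplicate.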

A short description of test [4]: Effect on synthetic telomere 23 parallel G-quadruplex DNA topology at 4 mol equiv by circular dichroism spectroscopic analysis. In short, it runs like this: as §2
Test [5] in a line: Effect on synthetic c-KIT2 G-quadruplex DNA topology at 4 mol equiv by circular dichroism spectroscopic analysis. An outline of the steps: as §2
Test [6] can be described thus: Effect on synthetic telomere 26 G-quadruplex DNA topology at 4 mol equiv by circular dichroism spectroscopic analysis. In short, it runs like this: as §2
The nature of test [7]: Binding affinity to synthetic c-KIT2 G-quadruplex DNA assessed as change in melting temperature at 4 mol equiv in presence of 20 mM KCl buffer by circular dichroism spectroscopic analysis. In short, it runs like this:
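CD melting as for other targets (20-100 °C, 1 °C/min, 10 µM folded G4, ligand 4 equiv), but in 5 mM potassium phosphate with 20 mM KCl; c-kit2 read at 264 nm as parallel G4. ΔTm from fitted Tm, duplicate average.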

Test [8] is described as follows: Binding affinity to synthetic telomere 23 parallel G-quadruplex DNA assessed as change in melting temperature at 4 mol equiv in presence of 100 mM KCl buffer by circular dichroism spectroscopic analysis. An outline of the steps:
as §1

Test [9] in a line: Binding affinity to synthetic telomere 26 G-quadruplex DNA assessed as change in melting temperature at 4 mol equiv in presence of 100 mM KCl buffer by circular dichroism spectroscopic analysis. In short, it runs like this: as §1
Test [10] in a line: Effect on synthetic c-KIT1 G-quadruplex DNA topology at 4 mol equiv by circular dichroism spectroscopic analysis. An outline of the steps:
as §2

A short description of test [11]: Effect on synthetic self-complementary DNA 12-mer duplex topology at 4 mol equiv in presence of K+ ions by circular dichroism spectroscopic analysis. An outline of the steps: as §2
Test [12] can be described thus: Binding affinity to synthetic c-KIT1 G-quadruplex DNA assessed as change in melting temperature at 4 mol equiv in presence of 100 mM KCl buffer by circular dichroism spectroscopic analysis. An outline of the steps:
as §1

Test [13] can be described thus: Binding affinity to synthetic c-MYC G-quadruplex DNA assessed as change in melting temperature at 4 mol equiv in presence of 20 mM KCl buffer by circular dichroism spectroscopic analysis.
For test [14], the species on record is Homo sapiens. The test can be described thus: Binding affinity to human 5'-FAM/3'-TAMRA labeled duplex DNA T-loop assessed as increase in melting temperature by FRET assay. An outline of the steps:
as §3

Test [15] in a line: Effect on synthetic telomere 23 G-quadruplex DNA topology at 4 mol equiv by circular dichroism spectroscopic analysis. In short, it runs like this:
as §2

A short description of test [16]: Binding affinity to synthetic self-complementary DNA 12-mer duplex assessed as change in melting temperature at 4 mol equiv in presence of 100 mM KCl buffer by circular dichroism spectroscopic analysis. In short, it runs like this:
as §1

Each structure is given as a SMILES string. Calls of active or inactive are those of the source. The rule behind the calls is not given here.

Turning to `Cn1c(Cl)c(/C=N/NC(=N)N)c2ccc(/C=N/NC(=N)N)cc21`, the ΔTm (as a rule, the shift of the melting midpoint relative to a reference) in test [1] was 6 °C; in test [7], over 20 °C; in test [8], over 20 °C; in [9] it was 5.8 °C; in test [12] it was over 15 °C; in [13], over 20 °C. The outcome in test [2], in [4], in [5], in test [6], in test [10] and in test [11] was inactive. For the same compound, the outcome in [15] was inactive. Moreover, the result in the test listed under Homo sapiens [3] and in the test listed under Homo sapiens [14] was Active.
As for `C(=N\Nc1ccccn1)/c1c(-c2ccccc2)nc2n1ccc1nc(-c3ccccc3)c(/C=N/Nc3ccccn3)n12`, the ΔTm in test [1] was -1 °C; in test [7], 0 °C; in test [8] it was 1.3 °C; in [9], -1.6 °C; in [12] it was 0.4 °C; in [13], -0.2 °C. Further, the ΔTm in test [16] was 0.9 °C. For the same compound, the outcome (in test [2]; in the test listed under Homo sapiens [3]; in test [4]; in [5]; in test [6]; in [10]) was inactive. For the same compound, the result in test [11] and in test [15] was inactive.
Turning to `CN1C(=C2\C(=N\Nc3ccccn3)c3ccccc3N2C)/C(=N/Nc2ccccn2)c2ccccc21`, the ΔTm is -2.5 °C in test [1]; 2 °C in test [7]; 4 °C in test [8]; -2 °C in test [9]; 1.5 °C in test [12]; 1.6 °C in test [13]. In addition, the ΔTm in test [16] was -0.7 °C. The outcome (in test [2]; in the test listed under Homo sapiens [3]; in test [4]; in test [5]; in test [6]; in [10]) was inactive. Moreover, the result in test [11] and in test [15] was inactive.
As to `N=C(N)N/N=C/c1ccc2c(/C=N/NC(=N)N)c(Cl)n(-c3ccccc3)c2c1`, the ΔTm in test [1] was 5.6 °C; in [7] it was over 15 °C; in test [8], over 20 °C; in test [9], 5.1 °C; in [12] it was over 15 °C; in [13], over 20 °C. For the same compound, the outcome in test [2], in test [4], in [5], in test [6], in test [10] and in [11] was inactive. Besides, in [15], the outcome was inactive. Besides, the result in the test listed under Homo sapiens [3] and in the test listed under Homo sapiens [14] was Active.
Take `CN1C(=C2\C(=N\NC(=N)N)c3ccccc3N2C)/C(=N/NC(=N)N)c2ccccc21`: the shift in melting temperature (ΔTm) in test [1] was -0.5 °C; in test [7], 8.2 °C; in [8] it was 7.7 °C; in test [9] it was 0.2 °C; in test [12], 0.9 °C; in [13], 11 °C. Further, in test [16], the thermal shift (ΔTm) was -0.8 °C. The outcome (in test [2]; in the test listed under Homo sapiens [3]; in test [4]; in test [5]; in [6]; in test [10]) was inactive. Also, the outcome in test [11] and in [15] was inactive.
